Values after ≈ are worked out from the molar mass of the structure shown.
Experiments:
[1] = system: Staphylococcus aureus; test: (§1) Antimicrobial activity against Staphylococcus aureus Smith after 18 hrs by agar dilution method; format: functional
Method in brief: (§2)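 Agar dilution on Mueller-Hinton medium, inoculum 10⁴ CFU/spot; MIC is the minimum inhibitory concentration against the named strain.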

[2] = system: Escherichia coli; test: Inhibition of Escherichia coli DNA gyrase A2B2 complex after 30 mins by supercoiling assay
[3] = system: Staphylococcus epidermidis; test: Antimicrobial activity against Staphylococcus epidermidis 16/2 after 18 hrs by agar dilution method; format: functional; details: 16/2, 18 h; method in brief: as §2
[4] = system: Staphylococcus aureus; test: as §1; format: functional; method in brief: as §2; remark: listed apart in the source
[5] = system: Staphylococcus aureus; test: Antimicrobial activity against Staphylococcus aureus ATCC 25923 after 18 hrs by agar dilution method; format: functional; details: ATCC 25923, 18 h; method in brief: as §2
[6] = system: Enterococcus faecalis; test: Antimicrobial activity against Enterococcus faecalis 6 after 18 hrs by agar dilution method; details: Enterococcus faecalis, 6, 18 h
[7] = system: Streptococcus pyogenes; test: Antimicrobial activity against Streptococcus pyogenes b15 after 18 hrs by agar dilution method; format: functional; details: b15, 18 h; method in brief: as §2
[8] = system: Escherichia coli; test: Antimicrobial activity against Escherichia coli 25922 after 18 hrs by agar dilution method; format: functional; details: Escherichia coli, 25922, 18 h; method in brief: as §2
[9] = system: Stenotrophomonas maltophilia; test: Antimicrobial activity against Xanthomonas maltophilia IAC 739 after 18 hrs by agar dilution method; format: functional; details: IAC 739, 18 h; method in brief: as §2
[10] = system: Staphylococcus aureus; test: Antimicrobial activity against Staphylococcus aureus Smith infected in iv dosed septicaemia Swiss albino mouse model after 4 days; format: functional; details: 96 h
Method in brief: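 Septicaemia model in mice infected with S. aureus Smith, compound given iv. In experiments with 0-1 survivors among 5-10 control mice, ED₅₀ (mg/kg) taken as lowest dose giving 3-5 survivors out of 5 infected mice.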

[11] = system: Staphylococcus aureus; test: Antimicrobial activity against multidrug-resistant Staphylococcus aureus after 18 hrs by agar dilution method; format: functional
Method in brief: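 Agar dilution on Mueller-Hinton agar, inoculum 10⁴ CFU/spot, against panels of multiresistant clinical strains (S. aureus 11, E. faecalis 16, E. faecium 23). MIC_50/90 in μg/mL taken as the minimum concentration inhibiting at least 50% or 90% of the strains tested.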

Structure (SMILES) | MIC [1] | MNEC [2] | ED50 [10] | further results
COc1cc(O)c2c(c1Br)C(=O)OCC(=O)NCC(=O)N[C@H](c1nc(CO)no1)CSC2 | 32 µg/mL (≈ 60.2 µM) | 0.02 µg/mL | – | –
COc1cc(O)c2c(c1Br)C(=O)OCC(=O)NCC(=S)N[C@H](c1nc(CNC(C)C)no1)CSC2.Cl | 0.5 µg/mL | 0.02 µg/mL | 12 mg/kg | MIC [3]: < 0.12 µg/mL; MIC [4]: 0.5 µg/mL; MIC [5]: 1 µg/mL; MIC [6]: 0.25 µg/mL; MIC [7]: 0.25 µg/mL; MIC [8]: > 64 µg/mL; MIC [9]: 16 µg/mL
COc1cc(O)c2c(c1C)C(=O)OC[C@@H](CO)CCC(=S)N[C@H](c1nc(C)no1)CSC2 | 1 µg/mL (≈ 2.08 µM) | 0.05 µg/mL | > 25 mg/kg | –
COc1cc(O)c2c(c1Br)C(=O)O[C@H](C)C(=O)NCC(=O)N[C@H](c1nc(C)no1)CSC2 | 2 µg/mL (≈ 3.78 µM) | 0.05 µg/mL | > 12.5 mg/kg | –
COc1cc(O)c2c(c1Cl)C(=O)OCCCCC(=O)N[C@H](c1nc(C)no1)CSC2 | 0.25 µg/mL (≈ 0.548 µM) | 0.005 µg/mL | > 25 mg/kg | –
CO[C@@H]1[C@@H](OC(N)=O)[C@@H](O)[C@H](Oc2ccc3c(O)c(NC(=O)c4ccc(O)c(CC=C(C)C)c4)c(=O)oc3c2C)OC1(C)C [NOVOBIOCIN] | – | – | 3 mg/kg | MIC [3]: 0.25 µg/mL (≈ 0.408 µM); MIC [4]: 0.12 µg/mL (≈ 0.196 µM); MIC [5]: 0.25 µg/mL (≈ 0.408 µM); MIC [6]: 4 µg/mL (≈ 6.53 µM); MIC [7]: 1 µg/mL (≈ 1.63 µM); MIC [8]: > 64 µg/mL; MIC [9]: > 64 µg/mL
COc1cc(O)c2c(c1Br)C(=O)OCCN(C(=O)[C@@H](N)CC(C)C)CC(=O)N[C@H](c1nc(C)no1)CSC2.Cl | 16 µg/mL | 0.1 µg/mL | – | –
COc1cc(O)c2c(c1Br)C(=O)O[C@H](c1ccccc1)C(=O)NCC(=S)N[C@H](c1nc(C)no1)CSC2 | 0.5 µg/mL (≈ 0.823 µM) | 1 µg/mL | > 25 mg/kg | –
COc1cc(O)c2c(c1C)C(=O)OCC(=S)NCC(=O)N[C@H](c1nc(C)no1)CSC2 | 2 µg/mL (≈ 4.29 µM) | 0.005 µg/mL | > 25 mg/kg | –
COc1cc(O)c2c(c1Br)C(=O)OCC(=O)NCC(=S)N[C@H](c1nc(CN)no1)CSC2.Cl | 1 µg/mL | 0.05 µg/mL | > 12 mg/kg | –
COc1cc(O)c2c(c1C)C(=O)O[C@H](CO)CCCC(=S)N[C@H](c1nc(CO)no1)CSC2 | 10 µg/mL (≈ 20.1 µM) | 0.01 µg/mL | – | –
COc1cc(O)c2c(c1Br)C(=O)OCCNCC(=S)N[C@H](c1nc(C)no1)CSC2.Cl | 0.5 µg/mL | 0.1 µg/mL | > 25 mg/kg | –
COCc1noc([C@@H]2CSCc3c(O)cc(OC)c(Br)c3C(=O)OCC(=O)NCC(=O)N2)n1 | 8 µg/mL (≈ 14.7 µM) | 0.05 µg/mL | – | –
COc1cc(O)c2c(c1Br)C(=O)OCCCCC(=S)N[C@H](c1nc(CN)no1)CSC2.Cl | 0.5 µg/mL | 0.05 µg/mL | 12.5 mg/kg | –
COc1cc(O)c2c(c1Br)C(=O)OCCN(C(=O)C1CC1)CC(=O)N[C@H](c1nc(C)no1)CSC2 | 8 µg/mL (≈ 14 µM) | 0.1 µg/mL | – | –
COc1cc(O)c2c(c1C)C(=O)O[C@H](CO)CCCC(=S)N[C@H](c1nc(CN)no1)CSC2 | 32 µg/mL (≈ 64.4 µM) | 0.005 µg/mL | – | –
COC(=O)[C@@H]1CSCc2c(O)cc(OC)c(C)c2C(=O)OCCOCC(=S)N1 | 2.37 µg/mL (≈ 5.52 µM) | 0.1 µg/mL | – | –
COc1cccc(OC)c1C(=O)N[C@@H]1C(=O)N2[C@@H]1SC(C)(C)[C@@H]2C(=O)O [METHICILLIN] | – | – | – | MIC50 [11]: 256 µg/mL (≈ 673 µM); MIC90 [11]: > 256 µg/mL
COc1cc(O)c2c(c1C)C(=O)OCCCCC(=S)N[C@H](c1nc(CO)no1)CSC2 | 0.25 µg/mL (≈ 0.535 µM) | 0.001 µg/mL | 25 mg/kg | –
COc1cc(O)c2c(c1Br)C(=O)OCC(=S)NCC(=S)N[C@H](c1nc(C)no1)CSC2 | 1 µg/mL (≈ 1.83 µM) | 0.2 µg/mL | – | –
COC(=O)[C@@H]1CSCc2c(O)cc(OC)c(C)c2C(=O)OCCCC/C(S)=N/1 | – | 0.01 µg/mL | – | –
COc1cc(O)c2c(c1C)C(=O)OC[C@H](CO)CCC(=S)N[C@H](c1nc(C)no1)CSC2 | 0.5 µg/mL (≈ 1.04 µM) | 0.002 µg/mL | 12.5 mg/kg | –
COc1cc(O)c2c(c1Br)C(=O)OCC(=O)NCC(=O)N[C@H](c1nc(C3CC3)no1)CSC2 | 2 µg/mL (≈ 3.69 µM) | 0.02 µg/mL | 6 mg/kg | –

— ChEMBL document CHEMBL1764975, “A new DNA gyrase inhibitor subclass of the cyclothialidine family based on a bicyclic dilactam-lactone scaffold. Synthesis and antibacterial properties” (J Med Chem, 2011)
